Experimental data: ChEMBL document CHEMBL1123986, “Oral absorption of cephalosporin antibiotics. 2. Expanded structure-activity relationships of 7-(arylacetamido)-3-substituted cephalosporins” (1988)
Converted amounts (≈) assume the structure as drawn.

What was measured:
Streptococcus pneumoniae [1] = assay: Efficacy against mouse infections caused by S. Pneumoniae measured as Minimum inhibitory concentration
[2] = Ratio of ED50 value evaluated in Streptococcus pneumoniae by po to sc administration; type: functional
In short: (§1)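 Oral/subcutaneous effective-dose ratio. Both routes were dosed in random-sex ICR mice of 19–21 g at 1 and 5 h after an intraperitoneal challenge of 50–500 LD50 from a frozen organism pool. Each route used five 2-fold dilution levels with eight mice per level, and the po value was divided by the sc value.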

[3] = Ratio of ED50 value evaluated in Streptococcus pyogenes by po to sc administration; type: functional
In short: as §1

Streptococcus pneumoniae [4] = assay: Minimum inhibitory concentration against Streptococcus pneumoniae; type: functional
In short: (§2)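 Agar dilution MIC in μg/mL. […] Organisms not run are marked not tested.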

Salmonella typhi [5] = assay: Minimum inhibitory concentration against Salmonella typhi; type: functional, Salmonella enterica subsp. enterica serovar Typhi; settings: Salmonella enterica
[6] = Ratio of ED50 value evaluated in Staphylococcus aureus by po to sc administration; type: functional
In short: as §1

Escherichia coli = assay: Minimum inhibitory concentration against Escherichia coli; type: functional
In short: as §2

Staphylococcus aureus [7] = assay: Efficacy against mouse infections caused by Staphylococcus aureus measured as Minimum inhibitory concentration
Mus musculus [8] = assay: (§3) Effective dose administered subcutaneously (sc) to 19-21-g random sex ICR mice at 1 hr and 5 hr intervals after intraperitoneal administration of Staphylococcus aureus; type: functional
In short: (§4)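 Mouse protection: random-sex ICR mice, 19–21 g, challenged intraperitoneally from a frozen organism pool giving 50–500 LD50 per challenge dose. Drug given sc or po at 1 and 5 h post-infection. Five 2-fold dilution levels per compound, eight mice per dilution.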

Mus musculus [9] = assay: (§5) Effective dose administered orally (po) to 19-21-g random sex ICR mice at 1 hr and 5 hr intervals after intraperitoneal administration of Streptococcus pneumoniae; type: functional
In short: as §4

Klebsiella aerogenes = assay: Minimum inhibitory concentration against Enterobacter aerogenes; type: functional
In short: as §2

Klebsiella pneumoniae [10] = assay: Minimum inhibitory concentration against Klebsiella pneumoniae; type: functional
In short: as §2

Streptococcus pyogenes [11] = assay: Minimum inhibitory concentration against Streptococcus pyogenes; type: functional
In short: as §2

Mus musculus [12] = assay: (§6) Effective dose administered subcutaneously (sc) to 19-21-g random sex ICR mice at 1 hr and 5 hr intervals after intraperitoneal administration of Streptococcus pneumoniae; type: functional
In short: as §4

Haemophilus influenzae [13] = assay: (§7) Minimum inhibitory concentration against Haemophilus influenzae; type: functional
In short: as §2

Haemophilus influenzae [14] = assay: as §7; type: functional; remark: listed apart in the source
In short: as §2

Streptococcus pyogenes [15] = assay: Efficacy against mouse infections caused by Streptococcus pyogenes measured as Minimum inhibitory concentration
Mus musculus [16] = assay: (§8) Effective dose administered orally (po) to 19-21-g random sex ICR mice at 1 hr and 5 hr intervals after intraperitoneal Streptococcus pyogenes; type: functional
In short: as §4

Staphylococcus aureus [17] = assay: Minimum inhibitory concentration against Staphylococcus aureus; type: functional
In short: as §2

Mus musculus [18] = assay: (§9) Effective dose administered subcutaneously (sc) to 19-21-g random sex ICR mice at 1 hr and 5 hr intervals after intraperitoneal administration of Streptococcus pyogenes; type: functional
In short: as §4

Mus musculus [19] = assay: (§10) Effective dose administered orally (po) to 19-21-g random sex ICR mice at 1 hr and 5 hr intervals after intraperitoneal Staphylococcus aureus; type: functional
In short: as §4

Salmonella typhi [20] = assay: Minimum inhibitory concentration by agar dilution method against Salmonella typhi; type: functional, Salmonella enterica subsp. enterica serovar Typhi; settings: Salmonella enterica
Staphylococcus aureus [21] = assay: as §3; type: functional
In short: as §4

Streptococcus pneumoniae [22] = assay: as §5; type: functional
In short: as §4

Klebsiella pneumoniae [23] = assay: Minimum inhibitory concentration by agar dilution method against Klebsiella pneumoniae; type: functional
In short: as §2

Staphylococcus aureus [24] = assay: Efficacy against mouse infections caused by Staphylococcus aureus measured as Minimum inhibitory concentration; type: functional
Streptococcus pneumoniae [25] = assay: Efficacy against mouse infections caused by S. Pneumoniae measured as Minimum inhibitory concentration; type: functional
Streptococcus pneumoniae [26] = assay: as §6; type: functional
In short: as §4

Streptococcus pyogenes [27] = assay: Efficacy against mouse infections caused by Streptococcus pyogenes measured as Minimum inhibitory concentration; type: functional
Haemophilus influenzae [28] = assay: Minimum inhibitory concentration by agar dilution method against Haemophilus influenzae (beta lactamase(-)); type: functional
In short: as §2

Streptococcus pyogenes [29] = assay: as §8; type: functional
In short: as §4

Streptococcus pyogenes [30] = assay: as §9; type: functional
In short: as §4

Staphylococcus aureus [31] = assay: as §10; type: functional
In short: as §4

Haemophilus influenzae [32] = assay: Minimum inhibitory concentration by agar dilution method against (beta lactamase(+); type: functional
In short: as §2

Haemophilus influenzae [33] = assay: Minimum inhibitory concentration by agar dilution method against Haemophilus influenzae (beta lactamase(-); type: functional
In short: as §2

Mus musculus [34] = assay: Effective dose administered orally (po) to 19-21-g random sex ICR mice at 1 hr and 5 hr intervals after intraperitoneal Streptococcus pneumoniae; type: functional
In short: as §4

## Nc1nc(CC(=O)N[C@@H]2C(=O)N3C(C(=O)O)=C(Cl)CS[C@H]23)cs1
Streptococcus pneumoniae [1]
  MIC: 0.5 µg/mL (≈ 1.33 µM)
[2]
  Ratio: 1.4
[3]
  Ratio: 0.7
Streptococcus pneumoniae [4]
  MIC: 0.25 µg/mL (≈ 0.667 µM)
Salmonella typhi [5]
  MIC: 0.25 µg/mL (≈ 0.667 µM)
[6]
  Ratio: 4.5

## O=C(Cc1csc2ccccc12)N[C@@H]1C(=O)N2C(C(=O)O)=C(Cl)CS[C@H]12
[2]
  Ratio: 2.4
[3]
  Ratio: 1.4
Salmonella typhi [5]
  MIC: 128 µg/mL (≈ 313 µM)
[6]
  Ratio: 2.4

## O=C(Cc1csc2ccccc12)N[C@@H]1C(=O)N2C(C(=O)O)=CCS[C@H]12
Escherichia coli
  MIC: 64 µg/mL (≈ 171 µM)
Streptococcus pneumoniae [1]
  MIC: 0.25 µg/mL (≈ 0.668 µM)
Staphylococcus aureus [7]
  MIC: 0.25 µg/mL (≈ 0.668 µM)
Mus musculus [8]
  ED50: 0.8 2mg kg-1
Mus musculus [9]
  ED50: >10 2mg kg-1
Klebsiella aerogenes
  MIC: > 128 µg/mL
Klebsiella pneumoniae [10]
  MIC: > 128 µg/mL
Streptococcus pneumoniae [4]
  MIC: 0.25 µg/mL (≈ 0.668 µM)
Salmonella typhi [5]
  MIC: > 128 µg/mL
Streptococcus pyogenes [11]
  MIC: 0.06 µg/mL (≈ 0.16 µM)
Mus musculus [12]
  ED50: >10 2mg kg-1
Haemophilus influenzae [13]
  MIC: 0.5 µg/mL (≈ 1.34 µM)
Haemophilus influenzae [14]
  MIC: 4 µg/mL (≈ 10.7 µM)
Streptococcus pyogenes [15]
  MIC: 0.06 µg/mL (≈ 0.16 µM)
[6]
  Ratio: 3.6
Mus musculus [16]
  ED50: >10 2mg kg-1
Staphylococcus aureus [17]
  MIC: 0.25 µg/mL (≈ 0.668 µM)
Mus musculus [18]
  ED50: 8.2 2mg kg-1
Mus musculus [19]
  ED50: 2.9 2mg kg-1

## O=C(CSc1cc(Cl)ccc1Cl)N[C@@H]1C(=O)N2C(C(=O)O)=C(Cl)CS[C@H]12
Escherichia coli
  MIC: 32 µg/mL (≈ 70.5 µM)
Streptococcus pneumoniae [1]
  MIC: 0.015 µg/mL (≈ 0.0331 µM)
Staphylococcus aureus [7]
  MIC: 0.03 µg/mL (≈ 0.0661 µM)
Mus musculus [8]
  ED50: 1.3 mg/kg
Mus musculus [9]
  ED50: > 25 mg/kg
Klebsiella aerogenes
  MIC: > 128 µg/mL
Klebsiella pneumoniae [10]
  MIC: 32 µg/mL (≈ 70.5 µM)
[3]
  Ratio: 2.6
Streptococcus pneumoniae [4]
  MIC: < 0.008 µg/mL
Streptococcus pyogenes [11]
  MIC: < 0.008 µg/mL
Mus musculus [12]
  ED50: 6.3 mg/kg
Haemophilus influenzae [13]
  MIC: 1 µg/mL (≈ 2.2 µM)
Haemophilus influenzae [14]
  MIC: 1 µg/mL (≈ 2.2 µM)
Streptococcus pyogenes [15]
  MIC: 0.125 µg/mL (≈ 0.275 µM)
[6]
  Ratio: 5.9
Mus musculus [16]
  ED50: 7.2 mg/kg
Staphylococcus aureus [17]
  MIC: 0.03 µg/mL (≈ 0.0661 µM)
Salmonella typhi [20]
  MIC: 64 µg/mL (≈ 141 µM)
Mus musculus [18]
  ED50: 2.8 mg/kg
Mus musculus [19]
  ED50: 7.7 mg/kg

## COC1=C(C(=O)O)N2C(=O)[C@@H](NC(=O)Cc3csc4ccccc34)[C@H]2SC1
Escherichia coli
  MIC: > 128 µg/mL
Staphylococcus aureus [21]
  ED50: 1.4 mg/kg
Streptococcus pneumoniae [22]
  ED50: > 10 mg/kg
Klebsiella aerogenes
  MIC: > 128 µg/mL
Klebsiella pneumoniae [23]
  MIC: > 128 µg/mL
Staphylococcus aureus [24]
  MIC: 0.5 µg/mL (≈ 1.24 µM)
Streptococcus pneumoniae [25]
  MIC: 0.5 µg/mL (≈ 1.24 µM)
Streptococcus pneumoniae [4]
  MIC: 0.5 µg/mL (≈ 1.24 µM)
Salmonella typhi [5]
  MIC: > 128 µg/mL
Streptococcus pyogenes [11]
  MIC: 0.25 µg/mL (≈ 0.618 µM)
Streptococcus pneumoniae [26]
  ED50: > 10 mg/kg
Streptococcus pyogenes [27]
  MIC: 0.25 µg/mL (≈ 0.618 µM)
Haemophilus influenzae [28]
  MIC: 8 µg/mL (≈ 19.8 µM)
Haemophilus influenzae [13]
  MIC: 0.5 µg/mL (≈ 1.24 µM)
[6]
  Ratio: 2
Streptococcus pyogenes [29]
  ED50: > 10 mg/kg
Staphylococcus aureus [17]
  MIC: 0.25 µg/mL (≈ 0.618 µM)
Streptococcus pyogenes [30]
  ED50: > 10 mg/kg
Staphylococcus aureus [31]
  ED50: 2.8 mg/kg

## C=CC1=C(C(=O)O)N2C(=O)[C@@H](NC(=O)Cc3csc4ccccc34)[C@H]2SC1
Escherichia coli
  MIC: > 128 µg/mL
Streptococcus pneumoniae [1]
  MIC: 0.03 µg/mL (≈ 0.0749 µM)
Staphylococcus aureus [7]
  MIC: 0.125 µg/mL (≈ 0.312 µM)
Mus musculus [8]
  ED50: 0.76 2mg kg-1
Mus musculus [9]
  ED50: >16 2mg kg-1
Klebsiella aerogenes
  MIC: > 128 µg/mL
Klebsiella pneumoniae [10]
  MIC: > 128 µg/mL
[3]
  Ratio: 4.2
Streptococcus pneumoniae [4]
  MIC: 0.06 µg/mL (≈ 0.15 µM)
Salmonella typhi [5]
  MIC: > 128 µg/mL
Streptococcus pyogenes [11]
  MIC: 0.015 µg/mL (≈ 0.0375 µM)
Mus musculus [12]
  ED50: 8.4 2mg kg-1
Haemophilus influenzae [13]
  MIC: 4 µg/mL (≈ 9.99 µM)
Haemophilus influenzae [14]
  MIC: 4 µg/mL (≈ 9.99 µM)
Streptococcus pyogenes [15]
  MIC: 0.03 µg/mL (≈ 0.0749 µM)
[6]
  Ratio: 4.1
Mus musculus [16]
  ED50: 14.7 2mg kg-1
Staphylococcus aureus [17]
  MIC: 0.125 µg/mL (≈ 0.312 µM)
Mus musculus [18]
  ED50: 3.54 2mg kg-1
Mus musculus [19]
  ED50: 3.12 2mg kg-1

## Nc1nc2cc(CC(=O)N[C@@H]3C(=O)N4C(C(=O)O)=C(Cl)CS[C@H]34)ccc2s1
Escherichia coli
  MIC: 64 µg/mL (≈ 151 µM)
Streptococcus pneumoniae [1]
  MIC: 0.06 µg/mL (≈ 0.141 µM)
Staphylococcus aureus [7]
  MIC: 0.25 µg/mL (≈ 0.588 µM)
Mus musculus [8]
  ED50: 3.54 mg/kg
Mus musculus [9]
  ED50: > 10 mg/kg
Klebsiella aerogenes
  MIC: > 128 µg/mL
Klebsiella pneumoniae [10]
  MIC: 64 µg/mL (≈ 151 µM)
[3]
  Ratio: 11
Streptococcus pneumoniae [4]
  MIC: 0.06 µg/mL (≈ 0.141 µM)
Salmonella typhi [5]
  MIC: 64 µg/mL (≈ 151 µM)
Streptococcus pyogenes [11]
  MIC: 0.06 µg/mL (≈ 0.141 µM)
Mus musculus [12]
  ED50: 2.3 mg/kg
Haemophilus influenzae [13]
  MIC: 0.5 µg/mL (≈ 1.18 µM)
Haemophilus influenzae [14]
  MIC: 0.5 µg/mL (≈ 1.18 µM)
Streptococcus pyogenes [15]
  MIC: 0.03 µg/mL (≈ 0.0706 µM)
Mus musculus [16]
  ED50: 10 mg/kg
Staphylococcus aureus [17]
  MIC: 0.25 µg/mL (≈ 0.588 µM)
Mus musculus [18]
  ED50: 0.9 mg/kg
Mus musculus [19]
  ED50: > 10 mg/kg

## Nc1nc(CC(=O)N[C@@H]2C(=O)N3C(C(=O)O)=C(Cl)CS[C@H]23)c(-c2ccccc2)s1
Haemophilus influenzae [32]
  MIC: 16 µg/mL (≈ 35.5 µM)
Escherichia coli
  MIC: > 128 µg/mL
Klebsiella aerogenes
  MIC: > 128 µg/mL
Klebsiella pneumoniae [10]
  MIC: > 128 µg/mL
Streptococcus pneumoniae [4]
  MIC: 0.03 µg/mL (≈ 0.0665 µM)
Salmonella typhi [5]
  MIC: > 128 µg/mL
Streptococcus pyogenes [11]
  MIC: 0.03 µg/mL (≈ 0.0665 µM)
Haemophilus influenzae [33]
  MIC: 16 µg/mL (≈ 35.5 µM)
Staphylococcus aureus [17]
  MIC: 0.03 µg/mL (≈ 0.0665 µM)

## CC1(C)S[C@@H]2[C@H](NC(=O)COc3ccccc3)C(=O)N2[C@H]1C(=O)O [PENICILLIN V]
[2]
  Ratio: 1.1
[3]
  Ratio: 3.9
Mus musculus [34]
  ED50: 2.3 mg/kg
[6]
  Ratio: 11
Mus musculus [19]
  ED50: 0.46 mg/kg
